Measurements: paper PMC3954946 (Journal of medicinal chemistry, 2013)

What was measured:
HCV genotype 1 (GT-1) = conditions: triple combination with Peg-IFN/RBV, genotype-1 naive patients; cited from earlier work
[1] = system: HCV GT-1a H77 subgenomic replicon; experiment: Stable HCV GT-1a H77 subgenomic replicon assay; format: cell-based, Hepatitis C virus; conditions: for Plasma Shift fold: EC50 with 40% human serum vs without, GT-1a and GT-1b
[2] = system: HCV GT-1b Con1 subgenomic replicon; experiment: Stable HCV GT-1b Con1 subgenomic replicon assay; format: cell-based, Hepatitis C virus
[3] = system: HCV GT-1b Con1 subgenomic replicon; conditions: genotype not given; cited from earlier work
[4] = system: GT-1b Con1 transient replicon with NS5B clinical isolates; experiment: Transient HCV replicon assay, panel of GT-1b NS5B clinical isolates; format: cell-based; conditions: Hepatitis C virus, GT1B, read-out: mean EC50, GT 1b panel, geometric mean
Pharmacokinetics in rat = format: in vivo, Male Wistar/Han (CRL:WI) rats; conditions: male, Wistar/Han (CRL:WI), plasma, po
Pharmacokinetics in dog = format: in vivo, Male beagle dogs; conditions: male, beagle, plasma, po
Method in brief: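 Male beagle dogs with free access to food and water received a single oral dose of test compound by gavage in 2% Klucel LF in water. Blood was collected into EDTA tubes at typically 0.25, 0.5, 1, 2, 4, 6, 8 and 24 h post-dose. Plasma concentrations were measured by LC/MS/MS after protein precipitation with acetonitrile.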

For `CC(C)(C)NC(=O)N[C@H](C(=O)N1C[C@H]2[C@@H]([C@H]1C(=O)NC(CC1CCC1)C(=O)C(N)=O)C2(C)C)C(C)(C)C` (stereo partly drawn) [Boceprevir], the SVR rates (HCV genotype 1 (GT-1)) is listed as no more than 68%.
For `COc1c(/C=C/c2ccc(NS(C)(=O)=O)cc2)cc(-c2cc(F)c[nH]c2=O)cc1C(C)(C)C` [Compound 7, reference compound], the EC50 ([1]; Hepatitis C virus, GT1A, read-out: GT-1a EC50) is listed as 8 nM, the EC50 ([2]; Hepatitis C virus, GT1B, read-out: GT-1b EC50) is listed as 3 nM and the “activity in the HCV subgenomic replicon assay” value [3] is listed as “single digit nM”.
With `CC(C)(C)c1cc(-c2cc(F)c[nH]c2=O)c2ncc(-c3ccc(NS(C)(=O)=O)cc3)cc2c1` [Compound 34] the drop in activity ([1]; desmethoxy analog vs 33, replicon GT-1a and GT-1b) was 4-to 6 fold.
In the case of `COc1c(C(C)(C)C)cc(-n2ccc(=O)[nH]c2=O)c2ncc(-c3ccc(NS(C)(=O)=O)cc3)cc12` [Compound 35, N-[4-[6-tert-Butyl-8-(2,4-dioxopyrimidin-1-yl)-5-methoxy-3-quinolyl]phenyl] methanesulfonamide], the “Plasma Shift fold” value [1] is reported as 1.7–2.2 fold.
In the case of `COc1c(C(C)(C)C)cc(-n2ccc(=O)[nH]c2=O)c2ccc(-c3ccc(NS(C)(=O)=O)cc3)cc12` [Compound 36, N-[4-[7-tert-Butyl-5-(2,4-dioxopyrimidin-1-yl)-8-methoxy-2-naphthyl]phenyl] methanesulfonamide], the “increase in potency against both genotypes with respect to quinoline 35” value ([1]; replicon GT-1a and GT-1b) is reported as 2- to 3 fold.
With `COc1c(C(C)(C)C)cc(-c2ccc[nH]c2=O)c2ncc(-c3ccc(NS(C)(=O)=O)cc3)cc12` [Compound 39, N-[4-[6-tert-Butyl-5-methoxy-8-(2-oxo-1H-pyridin-3-yl)-3-quinolyl]phenyl] methanesulfonamide] the “Plasma Shift fold” value [1] was 0.8–3.5 fold.
In the case of `COc1ccc(-c2cc(C(C)(C)C)c(OC)c3cc(-c4ccc(NS(C)(=O)=O)cc4)cnc23)c(=O)[nH]1` [Compound 41, N-[4-[6-tert-Butyl-5-methoxy-8-(6-methoxy-2-oxo-1H-pyridin-3-yl)-3-quinolyl]phenyl] methanesulfonamide], the “improvement in the 40% HS replicon assay” value ([1]; vs lead compound 7) is reported as 6 fold, the EC50 [4] is reported as 0.26 nM and the concentration at 8 h (Pharmacokinetics in rat) is reported as 1220 nM. For the same compound, the concentration at 8 h (Pharmacokinetics in dog) was 1950 nM.
In the case of `COc1c(C(C)(C)C)cc(N2CCCNC2=O)c2ncc(-c3ccc(NS(C)(=O)=O)cc3)cc12` [Compound 43], the “decrease in potency against GT-1a” value ([1]; vs dihydrouracil 42) is reported as 14 fold and the “decrease in potency against GT-1b” value ([2]; vs dihydrouracil 42) is reported as 6 fold.
For `COc1c(C(C)(C)C)cc(-c2cn(C)c(=O)[nH]c2=O)c2ncc(-c3ccc(NS(C)(=O)=O)cc3)cc12` [Compound 44], the “increase in potency against both genotypes with respect to quinoline 35” value ([1]; replicon GT-1a and GT-1b) was ~ 2 fold.
Work on `COc1ccc(-c2cc(C(C)(C)C)c(OC)c3cc(N4CC[C@H](CNS(C)(=O)=O)C4)cnc23)c(=O)[nH]1` [Compound 50, N-[[(3S)-1-[6-tert-butyl-5-methoxy-8-(6-methoxy-2-oxo-1H-pyridin-3-yl)-3-quinolyl]pyrrolidin-3-yl]methyl]methanesulfonamide] yielded a concentration at 8 h (Pharmacokinetics in rat) of 3500 nM.
For `COc1c(C2(C(F)F)CC2)cc(-n2ccc(=O)[nH]c2=O)c2ncc(-c3ccc(NS(C)(=O)=O)cc3)cc12` [Compound 53, N-[4-[6-[1-(Difluoromethyl)cyclopropyl]-8-(2,4-dioxopyrimidin-1-yl)-5-methoxy-3-quinolyl]phenyl]methanesulfonamide], the “improvement in potency with respect to compounds 51 and 52” value ([1]; replicon GT-1a and GT-1b) was 3- to 9 fold.
In the case of `CCC[C@H](NC(=O)[C@@H]1[C@H]2CCC[C@H]2CN1C(=O)[C@@H](NC(=O)[C@@H](NC(=O)c1cnccn1)C1CCCCC1)C(C)(C)C)C(=O)C(=O)NC1CC1` [Telaprevir], the SVR rates (HCV genotype 1 (GT-1)) is listed as “up to 75%”.
